This sample holds only a part of the variants without activity.
B1: tRNA (parent)
chain: GUUCCGUUGGCGUAAUGGUAACGCGUCUCCCUCCUAAGGAGAAGACUGCGGGUUCGAGUCCCGUACGGAACG

Variants of: B1
Assay: yeast fitness relative to wild type (ratio to wild type); higher = fitter; tRNA-Arg(CCU), competitive growth, 37 C, YPD
Method in brief: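 Amplicons of the tRNA-Arg(CCU) gene were sequenced, 100-nucleotide paired-end, from the start population and from each end population of a pooled yeast competition. The competition, in six parallel replicates, lasted 24 hours in YPD at 37°C. Fitness relative to wild type was calculated from changes in genotype frequencies. Genotypes had to have ≥ 100 starting reads, and estimates < 0.5 were set to 0.5.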

Yeast fitness, 0.544:
A14U C31A

Yeast fitness, 0.547:
A14U A40U G58C

Yeast fitness, 0.574:
A14U A37C C62A C66A
A14U C29A U54A U59A

Yeast fitness, 0.64:
A14U C30A C66U A70G

Yeast fitness, 0.571:
A14U C22U A36U

Yeast fitness, 0.629:
A14U A36U A69U

Yeast fitness, 0.6:
A14U A37G

Yeast fitness, 0.588:
A14U A20U

Yeast fitness, 0.52:
A14U C27G A36G C46A U59A

Yeast fitness, 0.634:
A14U A43U A45G

Yeast fitness, 0.578:
A14U C30A C55A C62A

Yeast fitness, 0.586:
A14U A36C

Yeast fitness, 0.543:
A14U A21G A70C

Yeast fitness, 0.653:
A14U A45C

Yeast fitness, 0.531:
A14U A36U
A14U C24G A42C

Yeast fitness, 0.55:
A14U C24G G41A G44A U53A

Yeast fitness, 0.542:
A14U C29G G67A

Yeast fitness, 0.655:
A14U A21G C34G A57U A69U

Yeast fitness, 0.568:
A14U A20U A36U

Yeast fitness, 0.534:
A14U C24U C33A G44C U47C

Yeast fitness, 0.667:
A14U C27A C62G

Yeast fitness, 0.592:
A14U A40U A69U

Yeast fitness, 0.54:
A14U C22U

Yeast fitness, 0.707:
A14U A40G

Yeast fitness, 0.533:
A14U A36U G63A
A14U C24G G41A G44A U53A C66U

Yeast fitness, 0.572:
A14U A45U

Yeast fitness, 0.678:
A14U A20C U28C C46U G58A

Yeast fitness, 0.627:
A14U A37C

Yeast fitness, 0.551:
A14U A37C G44A A70G

Yeast fitness, 0.559:
A14U A65G

Yeast fitness, 0.591:
A14U A20U G52U

Yeast fitness, 0.62:
A14U A40U A42U G51A

Yeast fitness, 0.611:
A14U A65C

Yeast fitness, 0.527:
A14U C27G A57U

Yeast fitness, 0.529:
A14U A37C C46U G51C C66G
A14U C30G C33A

Yeast fitness, ≤ 0.5:
A14U A20G A69C
A14U A20G C24A C31U C33U A37U G48A A69U
A14U A20G C30G A42C A70G
A14U A20G G44C
A14U A20U A42G A65C A69C A70G
A14U A20U C66U G67A
A14U A20U G63A
A14U A21C A36C C49A C66G
A14U A21C C22U C33G A57U C60G G68C
A14U A21C G41A A45G
A14U A21G C61G A70U
A14U A21G G39C A45G
A14U A21G G39C A45G G50U U53C
A14U A21G G39C A45G U53C C62U
A14U A21G G58A
A14U A21U C31U A43U G44C
A14U A21U C49U G67C
A14U A21U G58C
A14U A21U U32G A37G A45G C55A
A14U A36G A40G
A14U A36G A40G A65U
A14U A36U G38A
A14U A36U G41A C49G
A14U A37U C61G C62U
A14U A37U C62G A70U
A14U A37U C66U
A14U A37U U59A
A14U A40C A57C
A14U A40C A57C C60U
A14U A40C C66A
A14U A40G C62G
A14U A42C C46A
A14U A42C U54A G67C A69U
A14U A42U A57U A70U
A14U A42U A65G A69C
A14U A42U C61U C66U
A14U A43C A65U
A14U A43C C46U
A14U A43C C62U C66U
A14U A43G A57C C60G C61A
A14U A43G C49U
A14U A43G C55G
A14U A43G C62U
A14U A43U A45G G68A
A14U A45G U53C A65U
A14U A45U U47A
A14U A57C
A14U A57U
A14U C22A A43G C49U
A14U C22A A43G G52C
A14U C22A A43G G68C
A14U C22A A57C
A14U C22G A43U A57C G63C C66U
A14U C22G C60G
A14U C22U A40U G44C
A14U C22U G25A C55G C60U
A14U C22U G25A C55G C60U G68C
A14U C24A C30U A37G
A14U C24A C55G
A14U C24G A36G G68U
A14U C24G A36U
A14U C24G A57C A65G
A14U C24G C27U U54G
A14U C24G C31A A40G G44C
A14U C24G C31A A40G G44C C55U
A14U C24G C31A A40G G44C C55U A69U
A14U C24G C46G G52A
A14U C24G G41A G44A
A14U C24G G41A G44A C61U
A14U C24G G41A G44A U53A C66U G68C
A14U C24G U26C U28C A45U C49A
A14U C24G U26G G56C
A14U C24U C33A G44C U47C C60G
A14U C24U C33A G44C U47C U64G
A14U C24U C33G A65U C66U A69C
A14U C24U C34U C49G
A14U C24U G48C
A14U C24U G48C C62U A70C
A14U C27G C34A C61U C66G A69U
A14U C27G C66U
A14U C27G G52A G63C
A14U C27U C29G C31U
A14U C27U C29G C31U C61G
A14U C27U C33U G51A G67A
A14U C27U C55G G68C
A14U C29A C49A
A14U C29G C34G
A14U C29G C55G A69G A70G
A14U C29G C62U
A14U C29G G51A C66G
A14U C29U A37U A69U
A14U C29U A37U G41A
A14U C29U C55U
A14U C30A A43C G63A
A14U C30A C31G G41C A70U
A14U C30A G41A G56C
A14U C30A U32C
A14U C30G C55U
A14U C30G G51C
A14U C30U A37G A70G
A14U C30U A42C
A14U C30U A42G
A14U C30U A42G C66G
A14U C30U C31A G63C
A14U C30U C46U G52C
A14U C30U C46U G52C A69U
A14U C30U U32C U64G
A14U C30U U53A
A14U C30U U59A

Yeast fitness, 0.757:
A14U A37C G44A

Yeast fitness, 0.566:
A14U A21U A69C

Yeast fitness, 0.596:
A14U A70C

Yeast fitness, 0.536:
A14U A36U G38A U54A

Yeast fitness, 0.608:
A14U A69G

Yeast fitness, 0.561:
A14U C24G G58A

Yeast fitness, 0.76:
A14U C27A

Yeast fitness, 0.538:
A14U A21C C29U

Yeast fitness, 0.597:
A14U A40U

Yeast fitness, 0.539:
A14U A37G G44C A45C G50A C55G C66A
A14U A40U G67A
A14U A45U A69C

Yeast fitness, 0.635:
A14U A69C
A14U C22U A40U G44C A57C

Yeast fitness, 0.594:
A14U C27U

Yeast fitness, 0.573:
A14U C30G C62G

Yeast fitness, 0.749:
A14U A20G

Yeast fitness, 0.639:
A14U A65U

Yeast fitness, 0.567:
A14U A21C A36C C49A A65G C66G

Reference: the RNAGym collection of RNA variant scans (doi:10.1126/science.aae0568)
